Measured values pooled from the literature.
Target: Serine/threonine-protein kinase SBK1 (SBK1, Homo sapiens, UniProt Q52WX2)

| Compound | assay | conditions | remaining binding [%] |
| --- | --- | --- | --- |
| Nc1ncc2c(n1)-c1c([nH]c3ccc(C#CC4CC4)cc13)CCCC2 | binding, competition with immobilised ligand | 1 µM | 100 |
| CC(=O)c1c(NS(C)(=O)=O)c2cc(-c3ccc(Cl)cc3)c(-c3ccc(Cl)cc3Cl)nc2n(C)c1=O | cell-free assay, competition with immobilised ligand | 1 µM | 77 |
| N[C@@H]1CCN(c2nccc(-c3cnn4ncccc34)n2)C1 | binding | 1 µM | 94 |
| O=C(NCc1ncc(C(F)(F)F)cc1Cl)c1ccc2c(c1)C1(CCS(=O)(=O)CC1)[C@H](C1CC1)N2S(=O)(=O)c1ccc(F)cc1 | cell-free assay, competition with immobilised ligand | 1 µM | 97 |
| C=CC(=O)N1CCC(C(=O)NCC(=O)N2CCN(c3nc(-c4cnc(N)nc4C(F)F)nc(N4CCOCC4)n3)CC2)CC1 | binding, competition with immobilised ligand | 1 µM | 100 |
| O=C(c1ccc(Nc2nccc(-c3cc4ccccc4s3)n2)cc1)N1CCC(N2CCCC2)CC1 | binding, competition with immobilised ligand | 1 µM | 88 |
| CN(c1nccc(-c2cnn3ncccc23)n1)C1CC1 | binding | 1 µM | 100 |
| O=C(NCC1CCOCC1)c1n[nH]cc1NC(=O)c1c(F)cccc1F | binding, competition with immobilised ligand | 1 µM | 70 |
| c1cnn2ncc(-c3ccnc(N4CCC45COC5)n3)c2c1 | binding | 1 µM | 65 |
| Cc1cc(NC(=O)c2cccc(S(F)(F)(F)(F)F)c2)cc(-n2ccn3nc(-c4cccnc4)cc23)c1 | cell-free assay, competition with immobilised ligand | 1 µM | 100 |
| COc1ncc2cc3ccccc3nc2c1C#N | cell-free assay, competition with immobilised ligand | 5 µM | 82 |
| FC(F)(F)Oc1cccc(-c2cnc3ccc(-c4ccncc4)nn23)c1 | binding, competition with immobilised ligand | 5 µM | 85 |
| CC1CCCN1c1nccc(-c2cnn3ncccc23)n1 (stereo not shown) | binding | 1 µM | 100 |
| O=C(NCCCN1CCOCC1)c1ccc(Nc2ncc(Cl)c(-c3ccc(Cl)s3)n2)cc1 | binding, competition with immobilised ligand | 1 µM | 52 |
| Cc1c[nH]c2nccc(Oc3c(F)cc(Nc4cc(Cl)nc(N)n4)cc3F)c12 | cell-free assay, competition with immobilised ligand | 0.1 µM | 94 |
| Cc1cnn2ncc(-c3ccnc(N(C)C)n3)c2c1 | binding | 1 µM | 83 |
| O=S(=O)(NC1CCC(c2cc(F)ccc2F)(S(=O)(=O)c2ccc(Cl)cc2)CC1)C(F)(F)F (stereo not shown) | cell-free assay, competition with immobilised ligand | 1 µM | 75 |
| C[C@@H]1CCN(c2nccc(-c3cnn4ncccc34)n2)C1 | binding | 1 µM | 85 |
| CCCOc1ccc([C@H]2[C@H](C(=O)O)[C@@H](c3ccc4c(c3)OCO4)CN2CC(=O)Nc2c(CC)cccc2CC)cc1 | cell-free assay, competition with immobilised ligand | 1 µM | 78 |
| O=C(c1ccc(Nc2ncc(Cl)c(-c3cc4ccccc4s3)n2)cc1)N1CCC(N2CCCC2)CC1 | binding, competition with immobilised ligand | 1 µM | 52 |
| CCCCN(CCCC)C(=O)CN1C[C@H](c2cc(OC)c3c(c2)OCO3)[C@@H](C(=O)O)[C@@H]1CC(C)(C)CCC | cell-free assay, competition with immobilised ligand | 1 µM | 76.5 |
| CNC(=O)[C@@H]1CC[C@@H](n2c(-c3ccc4cnccc4c3)nc3ccc(C(=O)NCc4cccc(C(N)=O)c4)cc32)C1 | binding, competition with immobilised ligand | 1 µM | 100 |
